EBNA-1 inhibitor: blocks EBNA-1 binding to DNA | EBNA-1 DNA binding, fluorescence polarization | inhibition, % at 14.8 µM | 0.34% of 300,000 active | AID 1950; in the data active = inhibition above about 28%
EBV gp42 inh: inhibitors of Epstein-Barr virus glycoprotein 42. Q1HVG2. Fluorescence polarization binding assay, mP read-out. inhibition, % (tested at 21.74 µM). 0.42% of 220,000 active. AID 1085; in the data active = inhibition above about 50%
HCV NS3 hel inh: HCV NS3 helicase inhibition | 0.56% of 290,000 active | inhibition, % at 10.9 µM | NS3 helicase DNA unwinding, Cy5 molecular beacon fluorescence;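 active = inhibition above the mean of all tested compounds plus 3 SD, set per campaign, cut at about 35% in these data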
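System: NS3 helicase fragment of HCV / Schedule: 1 h at 25 °C / Control set: DMSO alone as 0% and 110 µM thioflavine S as 100% / Reagent: Cy5/quencher beacon DNA duplex and ATP to start / Technique: Cy5 fluorescence / Replication: singlicate / Evaluation: % inhibition of end-to-start signal ratio versus controls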
HCV core dimer: blocks dimerization of HCV core protein | 0.33% of 300,000 active | inhibition, % at 5 µM | TR-FRET GST/Flag-core106 dimerization, 1536-well;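 active = inhibition above the mean of all tested compounds plus 3 SD, set per screening campaign, cut at about 45% in these data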
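Assay system: GST-tagged and Flag-tagged HCV core protein residues 1-106 / Times: compound-protein-antibody incubation 4 h at 22.5 °C / Signal: time-resolved FRET, ex 340 nm, em 617 and 671 nm / Evaluation: % inhibition based on acceptor/donor emission ratio / Benchmarks: wells lacking GST-core106 and wells with excess unlabelled core106 / Repeats: singlicate, one well per compound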
GPR7 antag: blocks human GPR7 receptor signaling. inhibition, % at 4.4 µM. P48145. AID 1861. 1.1% of 290,000 active. GPR7-expressing cells, fluorescence antagonist assay; in the data active = inhibition above about 16%, passing the limit was not always enough;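 also: cells stimulated with the agonist NPW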
Target sequence (P48145 whole entry, looked up): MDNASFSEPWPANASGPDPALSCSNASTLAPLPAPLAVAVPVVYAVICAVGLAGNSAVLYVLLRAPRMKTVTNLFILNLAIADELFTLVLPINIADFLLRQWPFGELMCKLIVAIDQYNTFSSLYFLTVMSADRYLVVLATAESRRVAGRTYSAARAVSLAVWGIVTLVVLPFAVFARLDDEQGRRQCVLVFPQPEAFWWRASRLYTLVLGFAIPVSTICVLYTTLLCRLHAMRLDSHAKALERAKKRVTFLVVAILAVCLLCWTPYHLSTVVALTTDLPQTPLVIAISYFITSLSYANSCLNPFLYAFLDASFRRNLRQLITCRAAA
ZTA counter: counter-screen for EBNA-1 inhibitors: inhibitors of Epstein-Barr virus ZTA | 0.15% of 320,000 active | inhibition, % at 11 µM | ZTA-DNA binding, fluorescence polarization; in the data active = inhibition above about 33%
GPR7 antag conf: confirmation of human GPR7 antagonists | shares compounds with GPR7 antag | GPR7-expressing cells, calcium fluorescence antagonist mode | inhibition, % at 4.4 µM | 52% of 2,400 active | AID 1952; in the data active = inhibition above about 24%;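 also: stimulated with the GPR7 agonist NPW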
MCHR1 antag: counter-screen for GPR7 antagonists: antagonists of human MCHR1; shares compounds with GPR7 antag; MCHR1-expressing cells, fluorescence antagonist assay; inhibition, % at 4.4 µM; 62% of 2,400 active; in the data active = inhibition above about 22%
EBNA-1 confirm: EBNA-1 (EBV) inhibition, confirmation | Recombinant EBNA-1 DBD, Cy5-DNA fluorescence polarization | 35% of 830 active | inhibition, % at 14.8 µM | shares compounds with EBNA-1 inhibitor;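 active = mean inhibition across replicates above a set limit taken from the earlier primary screen, cut at about 28% in these data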
ZTA counter trip: ZTA (EBV) inhibition, triplicate counter-screen. 830 tested, under 10 active. Zta-ZRE DNA binding, Cy5 fluorescence polarization. inhibition, % at 11.1 µM. AID 2328. shares compounds with EBNA-1 inhibitor;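 active = mean inhibition over triplicates above a set limit taken from the primary EBNA-1 screen, cut at about 37% in these data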;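 also: purified full length Zta protein with Cy5 labeled ZRE DNA probe; inhibitors lower polarization by freeing the labeled DNA probe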
Each line names hits and unclear results; the compound was inactive in the other large screens (follow-up assays come after a bar, where shown). Sampled rows, rich in hits. Any-hit rate of the full collection: about 2.3%.

CC1CCC(NCC(O)c2ccccc2)CC1 (configuration not stated)	none
COc1cc(CNCCc2c[nH]c3ccccc23)cc(OC)c1	GPR7 antag 38 (no result: EBV gp42 inh) | GPR7 antag conf inactive | MCHR1 antag 31
CCCCCSc1cc(O)c(C(CNC)C(C)C)cc1OC (configuration not stated)	GPR7 antag 29 | GPR7 antag conf 42 | MCHR1 antag 37
COc1ccc(CNCCc2c(C)[nH]c3ccc(OC(F)(F)F)cc23)c(OC)c1	GPR7 antag 52 (no result: EBV gp42 inh) | GPR7 antag conf 63 | MCHR1 antag 89
O=C(O)c1ccc2c(c1)C1C(Cl)C(Sc3ccccc3[N+](=O)[O-])CC1C(c1cccc([N+](=O)[O-])c1)N2 (configuration not stated)	none (no result: EBNA-1 inhibitor, HCV core dimer, ZTA counter)
O=C(CCC(=O)N1C[C@H]2C[C@@H](C1)c1cccc(=O)n1C2)NCc1cccc(C(F)(F)F)c1	none (no result: EBV gp42 inh)
Cc1ccc(N=C(/N=C(\N)N[N+](=O)[O-])Nc2ccc(C)cc2)cc1	none (no result: EBV gp42 inh, HCV NS3 hel inh, GPR7 antag)
OC1(c2ccccc2)CCNC2CCCCC21 (configuration not stated)	none (no result: EBV gp42 inh)
Cc1nn(Cc2ccccc2)c(Cl)c1C(=O)OC(C)C(=O)Nc1ccc(F)cc1Cl (configuration not stated)	EBNA-1 inhibitor 122 | EBNA-1 confirm 129 | ZTA counter trip inactive
O=[N+]([O-])c1ccc(N2CCCCCC2)c2nonc12	GPR7 antag 41 (no result: EBV gp42 inh) | GPR7 antag conf 51 | MCHR1 antag 61
OC1(c2ccc(F)cc2)CC2CCC(C1)N2Cc1nnnn1C1CCCCC1 (configuration not stated)	GPR7 antag 33 | GPR7 antag conf 26 | MCHR1 antag inactive
Cc1ccc(C(=O)c2cc(Br)ccc2N)cc1	none
OC12CCCCC1C(c1ccccc1)NCC2 (configuration not stated)	GPR7 antag 23 | GPR7 antag conf inactive | MCHR1 antag inactive
c1ccc(-c2cc(-c3ccccc3)[n+](-c3ccccc3)c(-c3ccccc3)c2)cc1	GPR7 antag 97 | GPR7 antag conf 93 | MCHR1 antag 87
Cc1c(C(=O)N2CCC3(CC2)OCCO3)sc2ncnc(N3CCc4ccccc4C3)c12	none
COc1ccc(CCNCc2ccccc2F)cc1OC	none
CN(C)c1ccc(-[n+]2c(-c3ccccc3)cc(-c3ccccc3)cc2-c2ccccc2)cc1	GPR7 antag 59 (no result: EBNA-1 inhibitor, HCV core dimer, ZTA counter) | GPR7 antag conf 79 | MCHR1 antag 78
CCCCn1c(=O)c(C(=O)Nc2ccccc2F)c(O)c2ccccc21	GPR7 antag 96 (no result: EBV gp42 inh) | GPR7 antag conf inactive | MCHR1 antag inactive
COc1ccc(-n2c(C)cc(C(=O)C[N+]34CCN(CC3)CC4)c2C)cc1	none
O=C(Nc1cccc(Cl)c1)OC1CN2CCC1CC2 (configuration not stated)	GPR7 antag 22 | GPR7 antag conf 53 | MCHR1 antag 58
CCc1ccc(NC(=O)C(C)OC(=O)c2c(C)nn(Cc3ccccc3)c2Cl)cc1 (configuration not stated)	none
CCOc1ccc(Cl)cc1CNCCc1ccccc1F	GPR7 antag 33 | GPR7 antag conf 49 | MCHR1 antag 37
CCCCc1ccc(NC2=NCCCS2)cc1	none (no result: EBV gp42 inh)
OC(CNC1CCCCCCC1)c1ccccc1 (configuration not stated)	GPR7 antag 22 | GPR7 antag conf inactive | MCHR1 antag inactive
Cc1occc1C(=O)N1CCC2(CC1)OCCO2	GPR7 antag 33 | GPR7 antag conf inactive | MCHR1 antag inactive
CCCCn1c(=O)c(C(=O)Nc2ccccc2N)c(O)c2ccccc21	none (no result: EBV gp42 inh)
CC1CCCCN1C(=O)Cn1cc(C=C2C(=O)N(C)C(=O)N(C)C2=O)c2ccccc21 (configuration not stated)	none (no result: EBV gp42 inh)
CCc1ccccc1NC(=O)CN1CCN(C(=O)COc2ccccc2C#N)CC1	none (no result: EBNA-1 inhibitor, EBV gp42 inh, HCV NS3 hel inh, HCV core dimer, GPR7 antag)
